What all share (type): cell-based
Assay [1] deals with GABA-A receptor; alpha-3/beta-3/gamma-2 (Homo sapiens) (UniProt P18507+P28472+P34903). In words: Efficacy was measured as modulation of the current in response to GABA at hGABA alpha-3-beta-3-gamma-2 receptor expressed in Xenopus oocytes. Conditions: Oocyte. Put shortly: (§1)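 Two-electrode voltage clamp on Xenopus oocytes expressing each receptor combination. […] Value is percent increase or decrease of the EC20 GABA current.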

Assay [2] has as its target T1, GABA-A receptor; alpha-5/beta-3/gamma-2 (Homo sapiens, UniProt P18507+P28472+P31644).
T1 sequence (P18507 whole entry): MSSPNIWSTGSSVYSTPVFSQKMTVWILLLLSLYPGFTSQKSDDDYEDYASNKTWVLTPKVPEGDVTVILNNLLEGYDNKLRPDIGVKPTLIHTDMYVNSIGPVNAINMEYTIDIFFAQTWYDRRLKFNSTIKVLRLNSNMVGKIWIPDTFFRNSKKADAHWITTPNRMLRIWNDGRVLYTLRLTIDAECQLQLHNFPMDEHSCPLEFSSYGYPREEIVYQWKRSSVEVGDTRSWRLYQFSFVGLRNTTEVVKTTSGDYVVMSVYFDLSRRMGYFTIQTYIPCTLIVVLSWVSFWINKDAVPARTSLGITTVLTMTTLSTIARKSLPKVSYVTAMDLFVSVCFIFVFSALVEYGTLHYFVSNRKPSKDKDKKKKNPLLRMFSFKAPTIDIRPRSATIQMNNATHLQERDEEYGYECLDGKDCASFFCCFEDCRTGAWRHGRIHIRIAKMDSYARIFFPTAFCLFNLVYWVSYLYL
T1 sequence (P28472 whole entry): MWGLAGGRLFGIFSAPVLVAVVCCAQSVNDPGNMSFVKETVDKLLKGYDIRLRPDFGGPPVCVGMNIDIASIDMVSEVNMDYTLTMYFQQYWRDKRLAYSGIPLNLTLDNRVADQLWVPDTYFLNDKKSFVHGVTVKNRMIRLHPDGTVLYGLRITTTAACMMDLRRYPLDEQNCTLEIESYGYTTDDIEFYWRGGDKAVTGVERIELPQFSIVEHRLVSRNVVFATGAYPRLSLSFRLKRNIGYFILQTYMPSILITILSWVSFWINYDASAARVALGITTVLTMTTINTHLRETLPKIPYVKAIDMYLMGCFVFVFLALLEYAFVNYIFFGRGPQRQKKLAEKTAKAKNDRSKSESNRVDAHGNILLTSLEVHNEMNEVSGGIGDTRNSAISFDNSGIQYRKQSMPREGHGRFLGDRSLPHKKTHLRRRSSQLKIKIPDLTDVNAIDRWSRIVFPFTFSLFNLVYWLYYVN
T1 sequence (P31644 whole entry): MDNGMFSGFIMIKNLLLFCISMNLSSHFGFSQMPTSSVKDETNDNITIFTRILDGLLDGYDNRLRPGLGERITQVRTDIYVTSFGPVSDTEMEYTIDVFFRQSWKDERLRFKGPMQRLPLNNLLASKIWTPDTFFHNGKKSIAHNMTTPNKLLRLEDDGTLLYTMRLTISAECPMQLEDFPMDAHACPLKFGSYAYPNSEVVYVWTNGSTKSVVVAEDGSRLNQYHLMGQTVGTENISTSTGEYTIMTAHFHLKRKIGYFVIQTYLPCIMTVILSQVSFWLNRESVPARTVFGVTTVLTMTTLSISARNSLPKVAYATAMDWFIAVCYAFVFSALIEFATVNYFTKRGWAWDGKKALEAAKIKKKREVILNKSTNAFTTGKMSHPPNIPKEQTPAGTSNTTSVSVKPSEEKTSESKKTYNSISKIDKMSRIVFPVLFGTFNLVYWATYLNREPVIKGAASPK
In words: Inhibition of [3H]Ro-151788 binding to recombinant human gamma-aminobutyric-acid A receptor alpha-5-beta-3-gamma-2 subtype expressed in L (tk-) cells.

The target in assay [3] is T2, GABA-A receptor; alpha-1/beta-3/gamma-2 (Homo sapiens, UniProt P14867+P18507+P28472).
T2 sequence (P14867 whole entry): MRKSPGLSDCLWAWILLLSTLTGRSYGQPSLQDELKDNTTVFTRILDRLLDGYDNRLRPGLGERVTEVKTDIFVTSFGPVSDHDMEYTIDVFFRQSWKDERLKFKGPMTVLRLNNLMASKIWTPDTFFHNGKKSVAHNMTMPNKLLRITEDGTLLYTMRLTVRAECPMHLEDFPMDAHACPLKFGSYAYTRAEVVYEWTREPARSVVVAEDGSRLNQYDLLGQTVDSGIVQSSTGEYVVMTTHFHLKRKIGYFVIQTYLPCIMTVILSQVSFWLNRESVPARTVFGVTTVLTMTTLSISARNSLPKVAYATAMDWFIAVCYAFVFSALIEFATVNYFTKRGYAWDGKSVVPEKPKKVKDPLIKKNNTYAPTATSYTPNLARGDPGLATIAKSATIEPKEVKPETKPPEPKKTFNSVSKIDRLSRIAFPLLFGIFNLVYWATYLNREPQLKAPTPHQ
T2 sequence (P18507 whole entry): T1 sequence (P18507 whole entry)
T2 sequence (P28472 whole entry): T1 sequence (P28472 whole entry)
In words: Inhibition of [3H]Ro-151788 binding to recombinant human gamma-aminobutyric-acid A receptor alpha-1-beta-3-gamma-2 subtype expressed in L (tk-) cells.

The target in assay [4] is T3, GABA-A receptor; alpha-2/beta-3/gamma-2 (Homo sapiens, UniProt P18507+P28472+P47869).
T3 sequence (P18507 whole entry): T1 sequence (P18507 whole entry)
T3 sequence (P28472 whole entry): T1 sequence (P28472 whole entry)
T3 sequence (P47869 whole entry): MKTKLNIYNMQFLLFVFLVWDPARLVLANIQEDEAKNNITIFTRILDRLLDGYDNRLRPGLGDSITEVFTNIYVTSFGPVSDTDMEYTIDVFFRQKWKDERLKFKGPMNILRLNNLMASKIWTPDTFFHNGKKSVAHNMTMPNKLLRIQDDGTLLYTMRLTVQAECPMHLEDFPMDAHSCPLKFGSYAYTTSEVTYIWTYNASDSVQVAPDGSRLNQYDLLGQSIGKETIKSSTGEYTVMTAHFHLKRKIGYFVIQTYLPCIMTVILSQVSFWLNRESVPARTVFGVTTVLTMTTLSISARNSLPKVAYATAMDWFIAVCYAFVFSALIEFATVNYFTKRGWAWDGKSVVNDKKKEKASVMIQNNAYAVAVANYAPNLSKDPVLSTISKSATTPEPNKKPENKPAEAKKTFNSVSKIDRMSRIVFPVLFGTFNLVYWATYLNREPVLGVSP
In words: Inhibition of [3H]Ro-151788 binding to recombinant human gamma-aminobutyric acid A receptor alpha-2-beta-3-gamma-2 subtype expressed in L (tk-) cells.

The target in assay [5] is GABA-A receptor; alpha-2/beta-3/gamma-2 (Homo sapiens) (UniProt P18507+P28472+P47869). In words: Efficacy was measured as modulation of the current in response to GABA at hGABA alpha-2-beta-3-gamma-2 receptor expressed in Xenopus oocytes. Conditions: Oocyte. Put shortly:
as §1

For assay [6], the target named is T4, GABA-A receptor; alpha-3/beta-3/gamma-2 (Homo sapiens, UniProt P18507+P28472+P34903).
T4 sequence (P18507 whole entry): T1 sequence (P18507 whole entry)
T4 sequence (P28472 whole entry): T1 sequence (P28472 whole entry)
T4 sequence (P34903 whole entry): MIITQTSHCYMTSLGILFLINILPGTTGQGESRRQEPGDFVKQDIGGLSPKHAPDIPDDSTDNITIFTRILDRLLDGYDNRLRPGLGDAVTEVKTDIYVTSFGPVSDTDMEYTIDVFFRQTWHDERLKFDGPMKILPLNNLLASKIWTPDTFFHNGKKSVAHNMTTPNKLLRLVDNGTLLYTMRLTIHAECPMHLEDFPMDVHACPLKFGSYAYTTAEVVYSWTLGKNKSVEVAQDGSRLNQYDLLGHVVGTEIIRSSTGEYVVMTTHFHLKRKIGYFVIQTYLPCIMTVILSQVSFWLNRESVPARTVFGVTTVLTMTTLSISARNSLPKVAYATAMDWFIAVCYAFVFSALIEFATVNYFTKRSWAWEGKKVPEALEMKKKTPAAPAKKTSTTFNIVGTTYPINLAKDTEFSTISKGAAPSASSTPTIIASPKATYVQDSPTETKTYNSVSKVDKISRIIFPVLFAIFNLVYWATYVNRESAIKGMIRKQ
In words: Inhibition of [3H]Ro-151788 binding to recombinant human gamma-aminobutyric-acid A receptor alpha-3-beta-3-gamma-2 subtype expressed in L (tk-) cells.

Assay [7] deals with GABA-A receptor; alpha-1/beta-3/gamma-2 (Homo sapiens) (UniProt P14867+P18507+P28472). In words: Efficacy was measured as modulation of the current in response to GABA at hGABA alpha-1-beta-3-gamma-2 receptor expressed in Xenopus oocytes. The settings on record: Oocyte. The method in brief: as §1
The target in assay [8] is GABA-A receptor; alpha-5/beta-3/gamma-2 (Homo sapiens) (UniProt P18507+P28472+P31644). In words: Efficacy was measured as modulation of the current in response to GABA at hGABA alpha-5-beta-3-gamma-2 receptor expressed in Xenopus oocytes. The settings on record: Oocyte. Put shortly: as §1

The structures appear in SMILES notation.

The text below walks through data of ChEMBL document CHEMBL1142695, “Discovery of functionally selective 7,8,9,10-tetrahydro-7,10-ethano-1,2,4-triazolo[3,4-a]phthalazines as GABA A receptor agonists at the alpha3 subunit” (J Med Chem, 2005).

Consider `Cc1ccc(-c2nnc3c4c(c(OCc5ccccn5)nn23)C2CCC4CC2)cc1`, for which the Efficacy was 40% in assay [1], 14% in assay [5], 9% in assay [7] and 6% in assay [8]. In addition, the Ki in assay [2] was determined as 4.7 nM; in assay [3] it was 310 nM; in assay [4] it was 120 nM; in assay [6], 32 nM.

In the case of `Cn1cnc(COc2nn3c(-c4ccccc4)nnc3c3c2C2CCC3CC2)n1`, the Efficacy in assay [1] turned out to be 88%; in assay [5], 16%; in assay [7], 26%; in assay [8], 26%. For the same compound, the Ki in assay [2] was determined as 2.1 nM; in assay [3] it was 31 nM; in assay [4] it was 16 nM; in assay [6], 8 nM.

Take `CN1C(=O)CN=C(c2ccccc2)c2cc(Cl)ccc21`: the Efficacy in assay [1] amounted to 118%; in assay [5], 138%; in assay [7], 103%; in assay [8] it was 106%.

In the case of `c1ccc(-c2nnc3c4c(c(OCc5cccnn5)nn23)C2CCC4CC2)cc1`, the Efficacy in assay [1] turned out to be 57%; in assay [5] it was 35%; in assay [7], 64%; in assay [8], 39%. The Ki worked out at 0.88 nM in assay [2], 33 nM in assay [3], 14 nM in assay [4] and 8.5 nM in assay [6].

As a reminder, the Ki is a dissociation constant, usually derived from enzyme kinetics or from competition with a known ligand.
